Data on one compound can be found in ChEMBL document CHEMBL4350961, “Discovery of Pyrrolo[3,2- d]pyrimidin-4-one Derivatives as a New Class of Potent and Cell-Active Inhibitors of P300/CBP-Associated Factor Bromodomain” (J Med Chem, 2019).

What is called ΔTm is the shift of the melting midpoint relative to a reference.

The target in one assay is Peregrin (Homo sapiens) (UniProt P55201). The assay is described as follows: Binding affinity to human N-terminal His-tagged BRPF1 assessed as change in melting temperature at 10 uM by SYPRO orange dye-based fluorescence assay. The method, boiled down:
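Thermal shift with His-tagged human bromodomain at 2 μM final in 10 mM HEPES pH 7.5, 500 mM NaCl. Compound at 10 μM final with 0.1% DMSO; SYPRO Orange at 1:1000. Equilibrated 3 min at 25 °C, then heated from 25 to 95 °C at 1 °C/min. Melting temperature shift taken from fluorescence; at least duplicate.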

Assay [1] deals with Activin receptor type-2A (Homo sapiens) (UniProt P27037). The assay is described as follows: Inhibition of recombinant human ACTR2 (162 to end residues) at 10 uM using casein as substrate measured after 120 mins in presence of [gamma33P]ATP by scintillation counting method.
In assay [2] the target is Calcium/calmodulin-dependent protein kinase type 1B (Homo sapiens) (UniProt Q6P2M8). Kind of assay: Inhibition of recombinant full-length human CaMK1beta at 10 uM using calmodulin as substrate measured after 40 mins in presence of [gamma33P]ATP by scintillation counting method.
Assay [3] concerns the target Cyclin-dependent kinase 13/Cyclin-K (Homo sapiens) (UniProt Q14004+O75909). The assay is described as follows: Inhibition of recombinant full length human CDK13/cyclinK at 10 uM using RSRSRSRSRSRSRSR as substrate measured after 120 mins in presence of [gamma33P]ATP by scintillation counting method. The assay is classed as protein-complex assay.
The subject of assay [4] is Serine/threonine-protein kinase Chk2 (Homo sapiens), O96017 [I157T]. Kind of assay: Inhibition of recombinant human CHK2 I157T mutant (5 to end residues) at 10 uM using KKKVSRSGLYRSPSMPENLNRPR as substrate measured after 40 mins in presence of [gamma33P]ATP by scintillation counting method.
The target in assay [5] is Epidermal growth factor receptor (Homo sapiens) (UniProt P00533). Kind of assay: Inhibition of recombinant human EGFR (696 to end residues) at 10 uM using poly(Glu, Tyr) 4:1 as substrate measured after 40 mins in presence of [gamma33P]ATP by scintillation counting method.
The target of assay [6] is Ephrin type-A receptor 1 (Homo sapiens) (UniProt P21709). The assay is described as follows: Inhibition of recombinant human EphA1 (568 to end residues) at 10 uM using KKKSPGEYVNIEF as substrate measured after 40 mins in presence of [gamma33P]ATP by scintillation counting method.
The target of assay [7] is Ephrin type-A receptor 2 (Homo sapiens) (UniProt P29317). Kind of assay: Inhibition of recombinant human EphA2 (596 to 900 residues) at 10 uM using poly(Glu, Tyr) 4:1 as substrate measured after 40 mins in presence of [gamma33P]ATP by scintillation counting method.
The subject of assay [8] is Fibroblast growth factor receptor 2 (Homo sapiens), P21802 [N549H]. The assay is described as follows: Inhibition of recombinant human FGFR2 N549H mutant (456 to 770 residues) at 10 uM using GGEEEEYFELVKKKK as substrate measured after 40 mins in presence of [gamma33P]ATP by scintillation counting method.
Assay [9] concerns eIF-2-alpha kinase GCN2 (Homo sapiens), Q9P2K8 [E556G]. The assay is described as follows: Inhibition of recombinant full-length human GCN2 E556G mutant at 10 uM using RSRSRSRSRSRSRSR as substrate measured after 40 mins in presence of [gamma33P]ATP by scintillation counting method.
Assay [10] has as its target Insulin receptor (Homo sapiens) (UniProt P06213). The assay is described as follows: Inhibition of recombinant human IR (1005 to 1310 residues) at 10 uM using KKSRGDYMTMQIG as substrate measured after 40 mins in presence of [gamma33P]ATP by scintillation counting method.
In assay [11] the target is Mitogen-activated protein kinase 10 (Homo sapiens) (UniProt P53779). The assay is described as follows: Inhibition of recombinant full-length human JNK3 at 10 uM using peptide substrate measured after 40 mins in presence of [gamma33P]ATP by scintillation counting method.
Assay [12] concerns the target Serine/threonine-protein kinase mTOR (Homo sapiens) (UniProt P42345). Kind of assay: Inhibition of recombinant full-length human mTOR at 10 uM measured after 40 mins in presence of [gamma33P]ATP by scintillation counting method.
Assay [13] addresses [Pyruvate dehydrogenase (acetyl-transferring)] kinase isozyme 2, mitochondrial (Homo sapiens) (UniProt Q15119). The assay is described as follows: Inhibition of human PDHK2 at 10 uM by radiometric method. The method, boiled down:
(§1)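 Kinase panel of 422 kinases screened by Eurofins KinaseProfiler at a single test-compound concentration of 10 µM.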

The species named for the next assay is Homo sapiens. Kind of assay: Inhibition of recombinant full-length human PKBalpha […] mutant at 10 uM using GRPRTSSFAEGKK as substrate measured after 40 mins in presence of [gamma33P]ATP by scintillation counting method.
Assay [14] concerns the target Interferon-induced, double-stranded RNA-activated protein kinase (Homo sapiens) (UniProt P19525). Kind of assay: Inhibition of recombinant human PKR (252 to end residues) at 10 uM using RSRSRSRSRSRSRSR as substrate measured after 40 mins in presence of [gamma33P]ATP by scintillation counting method.
Assay [15] addresses Ribosomal protein S6 kinase alpha-6 (Homo sapiens) (UniProt Q9UK32). The assay is described as follows: Inhibition of recombinant full-length human Rsk4 at 10 uM using LRRASLG as substrate measured after 40 mins in presence of [gamma33P]ATP by scintillation counting method.
Assay [16] deals with SNF-related serine/threonine-protein kinase (Homo sapiens), Q9NRH2 [UNDEFINED MUTATION]. Kind of assay: Inhibition of human SNRK E97G/P116A mutant (65 to 409 residues) using KKLRRTLSFAEPG as substrate measured after 40 mins in presence of [gamma33P]ATP by scintillation counting method. Summed up: as §1
Assay [17] deals with Serine/threonine-protein kinase tousled-like 2 (Homo sapiens) (UniProt Q86UE8). The assay is described as follows: Inhibition of human TLK2 (387 to end residues) using casein as substrate measured after 40 mins in presence of [gamma33P]ATP by scintillation counting method.
Assay [18] has as its target Serine/threonine-protein kinase ULK3 (Homo sapiens) (UniProt Q6PHR2). Kind of assay: Inhibition of recombinant full-length human ULK3 at 10 uM using casein as substrate measured after 40 mins in presence of [gamma33P]ATP by scintillation counting method.
Assay [19] concerns the target PI3K p110 beta/p85 alpha (Homo sapiens) (UniProt P27986+P42338). Kind of assay: Inhibition of recombinant full-length human PI3K p110beta/p85alpha at 10 uM using phosphatidylinositol-4, 5-bisphosphate as substrate measured after 40 mins by fluorescence assay. The assay is classed as protein-complex assay.
Assay [20] concerns PI3-kinase p110-alpha/p85-alpha (Homo sapiens), P27986+P42336 [H1047R]. The assay is described as follows: Inhibition of recombinant full-length human PI3K p110alpha/p85alpha H1047R mutant at 10 uM using phosphatidylinositol-4, 5-bisphosphate as substrate measured after 40 mins by fluorescence assay. The assay is classed as protein-complex assay.

The source made the active and inactive calls. No cut-off for these calls is given here.

Calcium/calmodulin-dependent protein kinase type 1B (Homo sapiens), sequence (Q6P2M8 whole entry): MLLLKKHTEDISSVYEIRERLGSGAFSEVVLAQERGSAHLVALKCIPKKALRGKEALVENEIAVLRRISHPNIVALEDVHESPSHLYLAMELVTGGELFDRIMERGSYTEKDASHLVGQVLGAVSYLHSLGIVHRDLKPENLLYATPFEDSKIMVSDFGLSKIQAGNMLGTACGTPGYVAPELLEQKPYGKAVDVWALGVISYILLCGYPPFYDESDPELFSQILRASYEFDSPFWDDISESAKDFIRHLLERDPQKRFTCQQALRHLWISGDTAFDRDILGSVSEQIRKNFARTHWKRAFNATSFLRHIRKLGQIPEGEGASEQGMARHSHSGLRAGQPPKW
Activin receptor type-2A (Homo sapiens), sequence (P27037 whole entry): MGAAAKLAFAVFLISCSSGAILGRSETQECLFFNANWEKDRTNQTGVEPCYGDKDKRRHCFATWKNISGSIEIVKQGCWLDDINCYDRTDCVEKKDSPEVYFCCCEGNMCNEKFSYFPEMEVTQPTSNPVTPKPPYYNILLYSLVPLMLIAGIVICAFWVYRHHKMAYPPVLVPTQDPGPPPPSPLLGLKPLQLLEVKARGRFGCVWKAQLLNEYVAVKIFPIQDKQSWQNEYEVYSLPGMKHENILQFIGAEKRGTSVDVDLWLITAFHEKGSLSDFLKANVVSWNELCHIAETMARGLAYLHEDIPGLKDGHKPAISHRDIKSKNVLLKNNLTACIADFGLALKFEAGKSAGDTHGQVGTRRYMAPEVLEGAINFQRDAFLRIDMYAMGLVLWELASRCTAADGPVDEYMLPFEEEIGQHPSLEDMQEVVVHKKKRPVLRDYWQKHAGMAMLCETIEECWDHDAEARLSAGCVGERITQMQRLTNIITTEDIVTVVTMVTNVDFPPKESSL
Ribosomal protein S6 kinase alpha-6 (Homo sapiens), sequence (Q9UK32 whole entry, the tested form may be a part): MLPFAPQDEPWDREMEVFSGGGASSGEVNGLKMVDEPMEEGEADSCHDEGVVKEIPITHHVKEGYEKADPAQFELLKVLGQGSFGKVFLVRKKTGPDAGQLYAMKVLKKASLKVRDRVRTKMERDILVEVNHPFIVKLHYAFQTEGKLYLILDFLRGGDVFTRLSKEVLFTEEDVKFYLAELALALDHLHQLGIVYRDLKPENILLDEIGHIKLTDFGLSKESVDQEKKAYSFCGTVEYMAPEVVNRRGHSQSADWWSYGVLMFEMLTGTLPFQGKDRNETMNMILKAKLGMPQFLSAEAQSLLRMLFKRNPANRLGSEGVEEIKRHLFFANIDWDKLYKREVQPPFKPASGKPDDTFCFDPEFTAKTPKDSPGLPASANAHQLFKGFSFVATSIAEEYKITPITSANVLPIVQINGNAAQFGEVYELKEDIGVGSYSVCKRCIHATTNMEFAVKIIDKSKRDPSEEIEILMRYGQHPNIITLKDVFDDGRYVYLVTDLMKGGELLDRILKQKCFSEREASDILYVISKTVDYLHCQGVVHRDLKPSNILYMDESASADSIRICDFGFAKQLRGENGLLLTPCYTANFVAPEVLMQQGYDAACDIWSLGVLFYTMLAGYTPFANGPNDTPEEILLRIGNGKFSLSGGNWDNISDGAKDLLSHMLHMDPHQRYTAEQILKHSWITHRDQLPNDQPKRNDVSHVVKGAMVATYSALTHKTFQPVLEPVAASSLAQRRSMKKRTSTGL
Epidermal growth factor receptor (Homo sapiens), sequence (P00533 whole entry): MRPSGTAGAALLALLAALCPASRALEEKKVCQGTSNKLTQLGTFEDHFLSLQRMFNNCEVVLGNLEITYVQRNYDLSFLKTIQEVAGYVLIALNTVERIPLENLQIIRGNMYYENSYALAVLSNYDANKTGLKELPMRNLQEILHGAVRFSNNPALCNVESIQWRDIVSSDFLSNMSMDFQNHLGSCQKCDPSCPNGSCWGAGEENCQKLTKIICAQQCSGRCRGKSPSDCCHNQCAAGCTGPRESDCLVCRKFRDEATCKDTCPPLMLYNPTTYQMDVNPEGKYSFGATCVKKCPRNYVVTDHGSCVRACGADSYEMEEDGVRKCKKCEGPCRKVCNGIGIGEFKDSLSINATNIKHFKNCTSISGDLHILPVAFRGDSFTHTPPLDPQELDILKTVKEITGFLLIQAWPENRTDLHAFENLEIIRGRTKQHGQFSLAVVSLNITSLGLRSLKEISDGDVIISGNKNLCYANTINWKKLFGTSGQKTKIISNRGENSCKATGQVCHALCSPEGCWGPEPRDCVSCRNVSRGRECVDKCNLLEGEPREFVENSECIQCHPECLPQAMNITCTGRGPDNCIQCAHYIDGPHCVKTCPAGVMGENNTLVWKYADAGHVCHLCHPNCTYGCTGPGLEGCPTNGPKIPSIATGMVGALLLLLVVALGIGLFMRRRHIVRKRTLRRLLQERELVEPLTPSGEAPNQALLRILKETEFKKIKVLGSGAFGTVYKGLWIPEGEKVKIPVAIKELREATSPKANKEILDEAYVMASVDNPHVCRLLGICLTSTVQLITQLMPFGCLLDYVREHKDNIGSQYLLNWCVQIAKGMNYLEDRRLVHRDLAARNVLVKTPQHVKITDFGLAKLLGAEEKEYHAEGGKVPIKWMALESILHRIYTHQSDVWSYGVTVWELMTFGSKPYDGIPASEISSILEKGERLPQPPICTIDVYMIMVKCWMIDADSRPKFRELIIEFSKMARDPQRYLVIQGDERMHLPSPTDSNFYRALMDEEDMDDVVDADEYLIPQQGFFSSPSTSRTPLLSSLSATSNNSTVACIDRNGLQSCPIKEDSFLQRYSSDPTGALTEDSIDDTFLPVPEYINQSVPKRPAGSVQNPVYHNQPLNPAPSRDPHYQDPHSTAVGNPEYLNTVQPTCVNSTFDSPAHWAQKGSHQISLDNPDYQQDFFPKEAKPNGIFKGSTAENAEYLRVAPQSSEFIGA
Fibroblast growth factor receptor 2 (Homo sapiens), P21802 [N549H], sequence (P21802 whole entry N549H, the tested form may be a part): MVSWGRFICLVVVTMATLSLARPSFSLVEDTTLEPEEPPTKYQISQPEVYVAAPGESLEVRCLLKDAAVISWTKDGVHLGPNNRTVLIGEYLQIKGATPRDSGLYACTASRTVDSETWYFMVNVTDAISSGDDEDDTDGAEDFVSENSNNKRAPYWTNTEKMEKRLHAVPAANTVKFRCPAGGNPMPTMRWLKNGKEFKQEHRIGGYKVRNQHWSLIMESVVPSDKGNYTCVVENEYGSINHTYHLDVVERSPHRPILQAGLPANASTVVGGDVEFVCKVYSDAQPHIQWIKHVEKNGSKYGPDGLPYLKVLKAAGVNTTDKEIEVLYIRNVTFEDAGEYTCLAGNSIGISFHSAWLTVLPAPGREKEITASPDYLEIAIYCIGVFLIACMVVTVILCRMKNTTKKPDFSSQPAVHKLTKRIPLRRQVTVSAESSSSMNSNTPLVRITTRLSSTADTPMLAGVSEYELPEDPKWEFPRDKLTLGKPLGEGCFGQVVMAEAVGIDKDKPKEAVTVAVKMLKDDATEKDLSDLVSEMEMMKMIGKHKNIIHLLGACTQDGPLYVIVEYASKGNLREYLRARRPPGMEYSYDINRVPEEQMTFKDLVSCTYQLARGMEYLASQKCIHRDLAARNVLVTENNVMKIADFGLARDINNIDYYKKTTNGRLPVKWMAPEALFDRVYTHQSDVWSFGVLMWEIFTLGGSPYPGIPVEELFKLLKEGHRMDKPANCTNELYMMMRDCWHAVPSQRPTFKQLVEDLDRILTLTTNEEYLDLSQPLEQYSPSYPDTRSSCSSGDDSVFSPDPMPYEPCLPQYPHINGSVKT
Peregrin (Homo sapiens), sequence (P55201 whole entry): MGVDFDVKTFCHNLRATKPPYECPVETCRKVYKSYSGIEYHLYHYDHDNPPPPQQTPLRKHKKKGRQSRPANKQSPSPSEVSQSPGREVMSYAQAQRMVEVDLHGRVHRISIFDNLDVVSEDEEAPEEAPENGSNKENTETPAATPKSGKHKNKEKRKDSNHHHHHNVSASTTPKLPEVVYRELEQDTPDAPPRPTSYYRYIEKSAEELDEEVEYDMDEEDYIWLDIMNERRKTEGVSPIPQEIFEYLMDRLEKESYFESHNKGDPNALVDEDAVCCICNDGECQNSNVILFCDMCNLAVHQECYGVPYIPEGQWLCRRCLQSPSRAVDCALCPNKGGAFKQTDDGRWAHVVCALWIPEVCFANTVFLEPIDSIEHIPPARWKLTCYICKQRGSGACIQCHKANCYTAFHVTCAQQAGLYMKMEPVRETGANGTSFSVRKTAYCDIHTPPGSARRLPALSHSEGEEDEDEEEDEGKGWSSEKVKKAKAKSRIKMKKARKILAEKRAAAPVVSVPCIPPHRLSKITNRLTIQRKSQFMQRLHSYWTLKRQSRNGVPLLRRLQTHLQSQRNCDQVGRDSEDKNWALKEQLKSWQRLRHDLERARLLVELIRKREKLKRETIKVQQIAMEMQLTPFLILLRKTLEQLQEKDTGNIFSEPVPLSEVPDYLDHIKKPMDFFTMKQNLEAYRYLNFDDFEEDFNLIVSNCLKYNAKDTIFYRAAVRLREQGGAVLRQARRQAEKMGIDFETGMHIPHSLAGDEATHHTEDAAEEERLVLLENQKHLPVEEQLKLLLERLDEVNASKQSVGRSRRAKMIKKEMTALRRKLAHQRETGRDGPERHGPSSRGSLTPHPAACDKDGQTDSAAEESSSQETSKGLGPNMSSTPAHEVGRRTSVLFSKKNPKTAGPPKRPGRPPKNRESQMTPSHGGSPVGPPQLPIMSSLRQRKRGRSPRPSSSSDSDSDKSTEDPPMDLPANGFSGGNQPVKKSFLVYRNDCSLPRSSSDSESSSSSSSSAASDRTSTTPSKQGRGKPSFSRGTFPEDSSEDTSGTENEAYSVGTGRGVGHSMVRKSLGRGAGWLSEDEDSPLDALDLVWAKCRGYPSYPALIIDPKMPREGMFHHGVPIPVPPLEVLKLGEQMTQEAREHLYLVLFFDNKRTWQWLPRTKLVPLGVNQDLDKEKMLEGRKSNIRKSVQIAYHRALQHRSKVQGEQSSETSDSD

In the case of `CN1C[C@H](Nc2nc3cc[nH]c3c(=O)n2C)C[C@H](c2ccc3c(c2)OCCO3)C1`, the ΔTm at Peregrin (Homo sapiens) is 2.6 °C. Besides, the inhibition result in [1], in assay [2], in [3], in assay [4], in assay [5] and in assay [6] was “inactive” throughout. The inhibition result in assay [7], in assay [8], in assay [9], in [10], in assay [11] and in assay [12] was “inactive” throughout. Moreover, the inhibition result (in [13]; in the assay filed under Homo sapiens; in assay [14]; in [15]; in [16]; in [17]) was “inactive” in each case. The inhibition entry in assay [18], in assay [19] and in assay [20] was “inactive” throughout.
